Measured values taken from ChEMBL document CHEMBL4732262, “Identification of two novel thiophene analogues as inducers of autophagy mediated cell death in breast cancer cells” (Bioorg Med Chem, 2021).
Activity calls are given as the source filed them. The rule behind the calls is not given here.

Columns and labels:
MCF7 [1] = experiment: Induction of apoptosis in human MCF7 cells assessed as late apoptotic cells at 2.5 uM after 24 hrs by annexin V-FITC/Propidium iodide staining based flow cytometric analysis (reference value: 0.2%); type: functional
MCF7 [2] = experiment: Induction of autophagy in human MCF7 cells assessed as increase in BAD mRNA expression at 2.5 uM after 24 hrs by RT-PCR analysis; type: functional, cell-based
How it was run: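 MCF7 cells given 2.5 µM or DMSO for 24 h. Total RNA extracted with TRIzol and reverse-transcribed, then SYBR Green qPCR across 34 autophagy-regulatory genes (95 °C 10 min; 40 cycles of 95 °C 15 s and 60 °C 1 min). Relative expression by 2^-ΔΔCt against housekeeping genes and DMSO control, shown as log2. Two independent experiments.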

MCF7 [3] = experiment: Induction of apoptosis in human MCF7 cells assessed as early apoptotic cells at 2.5 uM after 24 hrs by annexin V-FITC/Propidium iodide staining based flow cytometric analysis (reference value: 3.94%); type: functional
MCF7 [4] = experiment: Induction of autophagy in human MCF7 cells assessed as increase in UVRAG mRNA expression at 2.5 uM after 24 hrs by RT-PCR analysis; type: functional, cell-based
How it was run: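 Total RNA was taken with TRIzol from MCF7 cells treated 24 h with 2.5 µM compound or DMSO, then reverse transcribed. SYBR Green qPCR ran 40 cycles of 95 °C 15 s / 60 °C 1 min. Relative expression was calculated by 2^-ΔΔCt against DMSO-treated cells, normalized to housekeeping genes (GAPDH, B2M and others). Samples run in duplicate, two independent experiments, values averaged.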

MCF7 [5] = experiment: Induction of apoptosis in human MCF7 cells assessed as increase in cleaved-PARP protein expression at 2.5 uM after 24 hrs in presence of chloroquine by Western blot analysis; type: functional, cell-based
How it was run: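 MCF7 cells given 2.5 µM alone or combined with 50 µM chloroquine for 24 h. Western blot for cleaved PARP, p62 and LC3, with GAPDH as loading control. LC3-II/I ratio by densitometry. At least two independent experiments.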

MDA-MB-231 [6] = experiment: Induction of apoptosis in human MDA-MB-231 cells assessed as increase in cleaved PARP level at 2.5 uM after r24 hrs by Western blot analysis; type: functional, cell-based; conditions: time 24.0 hrs
How it was run: (§1)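 MCF7 or MDA-MB-231 cells given 2.5 µM or DMSO for 24 h, then lysed in RIPA buffer. Immunoblots probed overnight at 4 °C, followed by infrared-labelled secondary antibody for 1 h at 37 °C. Bands imaged and quantified densitometrically, with GAPDH as loading control. Representative of two independent experiments.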

MCF7 (Homo sapiens) = experiment: Induction of apoptosis in human MCF7 cells assessed as increase in cell death at 2.5 uM after 24 hrs by EtBr/AO staining based fluorescence microscopic method relative to tanshinone-2A
MCF7 [7] = experiment: Induction of autophagy in human MCF7 cells assessed as increase in DDIT3 mRNA expression at 2.5 uM after 24 hrs by PCR microarray analysis; type: functional, cell-based
How it was run: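 MCF7 cells given 2.5 µM or DMSO for 24 h. cDNA run on an Unfolded Protein Response RT2 Profiler PCR array. Changes computed by 2^-ΔΔCt (log2) against control, normalised to the mean of ACTB, B2M, GAPDH, HPRT1 and RPLPO.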

MDA-MB-231 [8] = experiment: Induction of apoptosis in human MDA-MB-231 cells at 2.5 uM after 24 hrs by annexin V-FITC/Propidium iodide staining based flow cytometric analysis relative to tanshinone-2A; type: functional
MCF7 [9] = experiment: Induction of autophagy in human MCF7 cells assessed as increase in LC3-2 conversion level after 24 hrs by Western blot analysis; type: functional, cell-based; conditions: dose 1.25-5 µM
How it was run: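 MCF7 cells exposed for 24 h to 0, 1.25, 2.5 or 5 µM. Western blot with GAPDH as loading control. LC3-II/I ratio obtained by densitometry. At least two independent experiments.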

MCF7 [10] = experiment: Induction of autophagy in human MCF7 cells assessed as increase in GADD34 protein expression at 2.5 uM after 24 hrs by Western blot analysis; type: functional, cell-based; how it was run: as §1
MDA-MB-231 [11] = experiment: Induction of apoptosis in human MDA-MB-231 cells assessed as necrotic cells at 2.5 uM after 24 hrs by annexin V-FITC/Propidium iodide staining based flow cytometric analysis (reference value: 0.65%); type: functional
MDA-MB-231 [12] = experiment: Induction of apoptosis in human MDA-MB-231 cells assessed as early apoptotic cells at 2.5 uM after 24 hrs by annexin V-FITC/Propidium iodide staining based flow cytometric analysis (reference value: 1.54%); type: functional
MCF7 [13] = experiment: Induction of autophagy in human MCF7 cells assessed as increase in p62 degradation at 2.5 uM after 24 hrs in presence of chloroquine by Western blot analysis; type: functional, cell-based
How it was run: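 MCF7 cells were given 2.5 µM compound alone or combined with 50 µM chloroquine, with DMSO control, for 24 h. Lysates were immunoblotted for p62 and LC3, with GAPDH as loading control. Band intensities were quantified by infrared imaging. At least two independent experiments.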

MCF7 [14] = experiment: Induction of autophagy in human MCF7 cells assessed as LC3-2 to LC3-1 protein ratio at 5 uM after 24 hrs by Western blot analysis (reference value: 0.22 to 0.8); type: functional
MCF7 [15] = experiment: Induction of apoptosis in human MCF7cells assessed as reduction in number of cells at 2.5 uM by phase contrast microscopic method; type: functional, cell-based; conditions: time 6-24 hrs, TDE = time-dependent effect
How it was run: (§2)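 ~5 × 10^4 cells in 6-well plates, either DMSO control or 2.5 µM. Morphology imaged at 0, 6, 12 and 24 h.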

MDA-MB-231 [16] = experiment: Cytotoxicity against human MDA-MB-231 cells assessed as reduction in cell viability after 24 hrs by MTT assay; type: functional, cell-based; conditions: MDA-MB-231, 24 h
How it was run: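 Cells seeded ~5 × 10^3 per well in 96-well plates, exposed to 0–40 µM for 24 h. MTT added at 0.5 mg/ml for 3 h, formazan dissolved in DMSO, absorbance read at 540 nm. IC50 taken from plotted curves. Duplicate wells, two independent repeats. MCF7 grown in DMEM, MDA-MB-231 in RPMI, both with 10% FBS at 37 °C and 5% CO2.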

MCF7 [17] = experiment: Induction of autophagy in human MCF7 cells assessed as increase in CHOP protein expression at 2.5 uM after 24 hrs by Western blot analysis; type: functional, cell-based; how it was run: as §1
MCF7 [18] = experiment: Induction of apoptosis in human MCF7cells assessed as reduction in size of cells at 2.5 uM by phase contrast microscopic method; type: functional, cell-based; conditions: time 6-24 hrs, TDE = time-dependent effect; how it was run: as §2

| Compound | Activity (MCF7 [1]) [%] | Activity (MCF7 [2]) | Activity (MCF7 [3]) [%] | Activity (MCF7 [4]) | Activity (MCF7 [5]) | Activity (MDA-MB-231 [6]) | fold change (FC) (MCF7 (Homo sapiens)) | Activity (MCF7 [7]) | fold change (FC) (MDA-MB-231 [8]) | Activity (MCF7 [9]) | Activity (MCF7 [10]) | Activity (MDA-MB-231 [11]) [%] | Activity (MDA-MB-231 [12]) [%] | Activity (MCF7 [13]) | Ratio (MCF7 [14]) | Activity (MCF7 [15]) | IC50 (MDA-MB-231 [16]) [nM] | Activity (MCF7 [17]) | Activity (MCF7 [18]) |
| --- | --- | --- | --- | --- | --- | --- | --- | --- | --- | --- | --- | --- | --- | --- | --- | --- | --- | --- | --- |
| O=C1C(=O)c2ccsc2-c2ccccc21 | 19.1 | Active | 17.9 | Active | inactive | Active | 2 | Active | >=2 | Dose-dependent effect | Active | 43.5 | 11.9 | inactive | 34.1 | Tde | 2600 | Active | Tde |
| O=C1C(=O)c2sccc2-c2ccccc21 | 23.5 | Active | 31.4 | Active | inactive | Active | 2 | Active | >=2 | Dose-dependent effect | Active | 26.8 | 24.7 | inactive | 11.4 | Tde | 2960 | Active | Tde |
